{"source": "BindingDB's records for PubMed 36228194", "about": "(University of Bayreuth, 2022)", "biological_target": "T1, NAD-dependent protein deacetylase sirtuin-3, mitochondrial (Homo sapiens, UniProt Q9NTG7)", "T1 sequence (Q9NTG7 whole entry)": "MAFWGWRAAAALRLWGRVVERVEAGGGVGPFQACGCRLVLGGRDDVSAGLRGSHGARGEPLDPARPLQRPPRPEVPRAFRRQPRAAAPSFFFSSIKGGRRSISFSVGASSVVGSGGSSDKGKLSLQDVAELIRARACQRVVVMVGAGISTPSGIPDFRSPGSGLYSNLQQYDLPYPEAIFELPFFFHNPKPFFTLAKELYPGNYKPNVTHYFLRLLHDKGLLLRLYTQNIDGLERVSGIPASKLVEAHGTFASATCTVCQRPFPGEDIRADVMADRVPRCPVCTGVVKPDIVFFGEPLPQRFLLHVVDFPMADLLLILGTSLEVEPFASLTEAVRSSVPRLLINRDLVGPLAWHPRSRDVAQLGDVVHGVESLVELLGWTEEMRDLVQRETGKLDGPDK", "assay": "Activation of N-terminal his-tagged human SIRT3 (114 to 380 residues) expressed in Escherichia coli in presence of NAD+ by Mass spectrometry assay", "method_in_brief": "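Mass-spectrometric deacetylation assay using coupled-assay components (1.5 µM Sirt3, 50 µM peptide, 100 µM NAD+, compound 100 µM) in 50 mM Na-phosphate pH 7.8 plus 0.05 µg/µL PNCA to remove nicotinamide; product and substrate peptides quantified.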"}
{"compound": "CCOC(=O)C1=CN(C(=O)c2cc(OC)c(OC)c(OC)c2)C=C(C(=O)OCC)C1c1ccccc1", "values": [{"measurement": "EC50", "value": 100, "unit": "µM"}]}
